In ChEMBL document CHEMBL1255372 (2008):
Converted amounts (≈) assume the structure as drawn.

Legend:
Type in all cases: functional
Klebsiella pneumoniae [1] = assay: Antibacterial activity against Klebsiella pneumoniae isolate VA367 with blaKPC-3, qnrB19, blaTEM-1, blaSHV-11, blaSHV-12, aac(6')-1b genes by CLSI method
Klebsiella pneumoniae [2] = assay: Antibacterial activity against Klebsiella pneumoniae isolate VA375 with blaKPC-3, qnrA1, blaTEM-1, blaSHV-11 genes by CLSI method
Escherichia coli [3] = assay: Antibacterial activity against Escherichia coli J53 transconjugated with Klebsiella pneumoniae isolate VA375 containing qnrA1, blaTEM-1, blaSHV-11genes by CLSI method
Escherichia coli [4] = assay: Antibacterial activity against Escherichia coli J53 by CLSI method
Klebsiella pneumoniae [5] = assay: Antibacterial activity against Klebsiella pneumoniae isolate VA367 with blaKPC-3, qnrB19, blaTEM-1, blaSHV-11, blaSHV-12, aac(6')-1b genes by Etest method
Klebsiella pneumoniae [6] = assay: Antibacterial activity against Klebsiella pneumoniae isolate VA375 with blaKPC-3, qnrA1, blaTEM-1, blaSHV-11 genes by Etest method
Escherichia coli [7] = assay: Antibacterial activity against Escherichia coli J53 transconjugated with Klebsiella pneumoniae isolate VA367 containing blaKPC-3, qnrB19, blaTEM-1, blaSHV-11, aac(6')-1b genes by CLSI method
Escherichia coli [8] = assay: Antibacterial activity against Escherichia coli J53 by Etest method
Escherichia coli [9] = assay: Antibacterial activity against Escherichia coli J53 transconjugated with Klebsiella pneumoniae isolate VA375 containing qnrA1, blaTEM-1, blaSHV-11genes by Etest method
Procedure, shortened: (§1)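 Test strains were E. coli J53 (rifampin-resistant recipient) transconjugants obtained by conjugation with the K. pneumoniae donor isolate. After overnight incubation, the donor–recipient mixture was plated on MacConkey agar containing ceftazidime (10 mg/liter) plus rifampin (100 mg/liter) to select transconjugants. Etest conditions are not described.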

Escherichia coli [10] = assay: Antibacterial activity against Escherichia coli J53 transconjugated with Klebsiella pneumoniae isolate VA367 containing blaKPC-3, qnrB19, blaTEM-1, blaSHV-11, aac(6')-1b genes by Etest method; procedure, shortened: as §1

Molecule	MIC (Klebsiella pneumoniae [1]) [µg/mL]	MIC (Klebsiella pneumoniae [2]) [µg/mL]	MIC (Escherichia coli [3]) [µg/mL]	MIC (Escherichia coli [4]) [µg/mL]	MIC (Klebsiella pneumoniae [5]) [µg/mL]	MIC (Klebsiella pneumoniae [6]) [µg/mL]	MIC (Escherichia coli [7]) [µg/mL]	MIC (Escherichia coli [8]) [µg/mL]	MIC (Escherichia coli [9]) [µg/mL]	MIC (Escherichia coli [10]) [µg/mL]
C[C@@H](O)[C@H]1C(=O)N2C(C(=O)O)=C(S[C@@H]3CN[C@H](C(=O)N(C)C)C3)[C@H](C)[C@H]12 [MEROPENEM]	2 (≈ 5.22 µM)	1 (≈ 2.61 µM)	≤ 0.25	≤ 0.25	8 (≈ 20.9 µM)	4 (≈ 10.4 µM)	1 (≈ 2.61 µM)	0.047 (≈ 0.123 µM)	0.38 (≈ 0.991 µM)	4 (≈ 10.4 µM)
C[C@@H](O)[C@H]1C(=O)N2C(C(=O)O)=C(S[C@@H]3CN[C@H](C(=O)Nc4cccc(C(=O)O)c4)C3)[C@H](C)[C@H]12					16 (≈ 33.6 µM)	8 (≈ 16.8 µM)		0.023 (≈ 0.0484 µM)	0.125 (≈ 0.263 µM)	2 (≈ 4.21 µM)
CC(C)(O/N=C(\C(=O)N[C@@H]1C(=O)N2C(C(=O)[O-])=C(C[n+]3ccccc3)CS[C@H]12)c1csc(N)n1)C(=O)O [CEFTAZIDIME]	≥ 64	≥ 64	≥ 64	≤ 1			32 (≈ 58.5 µM)			
COLISTIN						1		0.38	0.38	0.38
C[C@@H](O)[C@H]1C(=O)N2C(C(=O)O)=C(SCCNC=N)C[C@H]12 [IMIPENEM ANHYDROUS]	2 (≈ 6.68 µM)	2 (≈ 6.68 µM)	≤ 1	≤ 1	16 (≈ 53.4 µM)	8 (≈ 26.7 µM)	4 (≈ 13.4 µM)		0.38 (≈ 1.27 µM)	4 (≈ 13.4 µM)
C[C@H]1COc2c(N3CCN(C)CC3)c(F)cc3c(=O)c(C(=O)O)cn1c23.C[C@H]1COc2c(N3CCN(C)CC3)c(F)cc3c(=O)c(C(=O)O)cn1c23.O [LEVOFLOXACIN]	≥ 8			≤ 0.25	≥ 32	0.75		0.25	1.5	0.75
NCC[C@H](O)C(=O)N[C@@H]1C[C@H](N)[C@@H](O[C@H]2O[C@H](CN)[C@@H](O)[C@H](O)[C@H]2O)[C@H](O)[C@H]1O[C@H]1O[C@H](CO)[C@@H](O)[C@H](N)[C@H]1O [AMIKACIN]	≥ 64	≤ 2	≤ 2	≤ 2			16 (≈ 27.3 µM)			
GENTAMICIN	4	> 16	4	< 1			< 1			
O=C1CN(/N=C/c2ccc([N+](=O)[O-])o2)C(=O)N1 [NITROFURANTOIN]	≥ 512	64 (≈ 269 µM)	≤ 16	≤ 16			≤ 16			
CO/N=C(\C(=O)N[C@@H]1C(=O)N2C(C(=O)O)=C(COC(N)=O)CS[C@H]12)c1ccco1 [CEFUROXIME]	≥ 64	≥ 64	≥ 64	16 (≈ 37.7 µM)			≥ 64			
CN(C)c1cc(NC(=O)CNC(C)(C)C)c(O)c2c1C[C@H]1C[C@H]3[C@H](N(C)C)C(O)=C(C(N)=O)C(=O)[C@@]3(O)C(O)=C1C2=O [TIGECYCLINE]						1.5 (≈ 2.56 µM)		0.5 (≈ 0.854 µM)	0.5 (≈ 0.854 µM)	0.5 (≈ 0.854 µM)
NC[C@H]1O[C@H](O[C@H]2[C@H](O)[C@@H](O[C@H]3O[C@H](CO)[C@@H](O)[C@H](N)[C@H]3O)[C@H](N)C[C@@H]2N)[C@H](N)C[C@@H]1O [TOBRAMYCIN]	≥ 16	≥ 16	4 (≈ 8.56 µM)	≤ 1			≥ 16			
O=C(O)c1cn(C2CC2)c2cc(N3CCNCC3)c(F)cc2c1=O [CIPROFLOXACIN]					≥ 32	0.75 (≈ 2.26 µM)				
CCN1CCN(C(=O)N[C@@H](C(=O)N[C@@H]2C(=O)N3[C@@H]2SC(C)(C)[C@@H]3C(=O)O)c2ccccc2)C(=O)C1=O [PIPERACILLIN]	≥ 128	≥ 128	≥ 128	≤ 4			≥ 128			
CO/N=C(\C(=O)N[C@@H]1C(=O)N2C(C(=O)O)=C(CSc3nc(=O)c(O)nn3C)CS[C@H]12)c1csc(N)n1 [CEFTRIAXONE]	≥ 64	32 (≈ 57.7 µM)	8 (≈ 14.4 µM)	≤ 1			8 (≈ 14.4 µM)			
